For orientation: IC50 means the concentration that gives 50% inhibition. The low end stands for greater potency, the high end for weaker potency.

A value given as a limit tells only on which side of the number the result lay.

The target in experiment [1] is T1, Renin (Homo sapiens, UniProt P00797).
T1 sequence (P00797 whole entry): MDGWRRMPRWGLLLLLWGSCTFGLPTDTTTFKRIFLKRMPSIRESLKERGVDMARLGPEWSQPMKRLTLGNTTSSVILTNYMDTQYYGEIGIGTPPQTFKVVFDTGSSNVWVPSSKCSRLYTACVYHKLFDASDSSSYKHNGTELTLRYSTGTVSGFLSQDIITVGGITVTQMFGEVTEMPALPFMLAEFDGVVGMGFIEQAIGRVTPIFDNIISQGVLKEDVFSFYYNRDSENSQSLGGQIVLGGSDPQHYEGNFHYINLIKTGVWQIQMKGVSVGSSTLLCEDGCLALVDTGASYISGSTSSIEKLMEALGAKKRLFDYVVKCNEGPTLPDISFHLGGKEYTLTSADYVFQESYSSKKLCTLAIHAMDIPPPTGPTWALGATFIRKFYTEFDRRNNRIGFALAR
Kind of experiment: Inhibitory concentration against human renin.

Another experiment deals with Renin (Canis familiaris). The experiment in a line: Inhibitory concentration was measured against plasma renin from dog.
For experiment [2], the target named is T2, Renin (Rattus norvegicus, UniProt P08424).
T2 sequence (P08424 whole entry): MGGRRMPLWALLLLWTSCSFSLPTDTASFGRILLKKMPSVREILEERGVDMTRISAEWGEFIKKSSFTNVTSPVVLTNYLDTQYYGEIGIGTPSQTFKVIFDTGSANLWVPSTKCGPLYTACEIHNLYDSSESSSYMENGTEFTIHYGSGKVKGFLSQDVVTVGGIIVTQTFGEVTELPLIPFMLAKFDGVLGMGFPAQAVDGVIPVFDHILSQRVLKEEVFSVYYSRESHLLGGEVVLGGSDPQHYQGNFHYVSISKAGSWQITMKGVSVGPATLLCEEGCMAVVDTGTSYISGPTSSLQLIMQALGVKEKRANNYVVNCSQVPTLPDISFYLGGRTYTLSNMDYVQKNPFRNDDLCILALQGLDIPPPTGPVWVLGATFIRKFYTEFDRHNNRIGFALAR
The experiment in a line: Inhibitory concentration was measured against plasma renin from rat.

For experiment [3], the target named is T1, Renin. Kind of experiment: Inhibitory concentration was measured against plasma renin from human. It counts as cell-free. The procedure, abridged: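 Human plasma containing EDTA-2Na (14 mM) and neomycin sulfate (0.3%) was mixed with 0.5 M phosphate buffer pH 7.0, Phe-Ala-Pro and inhibitor in DMSO. Incubation ran 60 min at 37 °C, then angiotensin I generated was quantified by radioimmunoassay. IC50 refers to inhibition of plasma renin activity.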

In the case of `CC(C)CC(NC(=O)C(Cc1c[nH]cn1)NC(=O)C(CC(=O)N1CCOCC1)Cc1cccc2ccccc12)C(O)C(=O)NC(C)C` (stereo not given), the IC50 at Renin [1] is 130 nM; against Renin (Canis familiaris) it was 1100 nM; against Renin [2], 4400 nM; at Renin [3] it was 130 nM.

On to `CC(C)CC(NC(=O)C(Cc1cnc[nH]1)NC(=O)C(CC(=O)N1CCOCC1)Cc1cccc2ccccc12)C(O)CC(=O)OC(C)C` (stereo not given), for which the IC50 is 180 nM at Renin [1], 350 nM against Renin (Canis familiaris), more than 100000 nM against Renin [2] and 66 nM at Renin [3].

As for `COC(=O)C(O)C(CC(C)C)NC(=O)C(Cc1c[nH]cn1)NC(=O)C(CC(=O)N(C)C)Cc1cccc2ccccc12` (stereo not given), the IC50 against Renin [1] was 78 nM; against Renin (Canis familiaris) it was 640 nM; on Renin [2], more than 100000 nM; against Renin [3], 25 nM.

In turn, `COC(=O)[C@@H](O)C(CC(C)C)NC(=O)C(Cc1c[nH]cn1)NC(=O)C(CC(=O)NCCc1ccccc1)Cc1cccc2ccccc12` (single isomer, unassigned; (+)) displayed an IC50 against Renin [1] of 1300 nM.

Turning to `COC(=O)[C@H](O)C(CC(C)C)NC(=O)C(Cc1cnc[nH]1)NC(=O)C(CC(=O)NCCc1ccccc1)Cc1cccc2ccccc12` (single isomer, unassigned; (+)), the figures for the half-maximal inhibitory concentration (IC50) at Renin [1] and against Renin [3] were 31 nM and 77 nM, respectively.

Take `COC(=O)C(O)C(CC(C)C)NC(=O)C(Cc1c[nH]cn1)NC(=O)C(CC(=O)NCCc1ccccc1)Cc1cccc2ccccc12` (stereo in doubt): the IC50 was 78 nM against Renin [1], 2100 nM at Renin (Canis familiaris), more than 100000 nM against Renin [2] and 90 nM on Renin [3].

The compound `COC(=O)C(O)C(CC(C)C)NC(=O)C(Cc1c[nH]cn1)NC(=O)C(CC(=O)NCCc1ccccc1)Cc1cccc2ccccc12` (stereo in doubt; 12) gave a half-inhibitory concentration (IC50) on Renin [1] of more than 100000 nM.
